Compounds with a hit are over-represented: about 3.5% of the library has one in this group of screens.
MrgX1 ag: agonists of human MrgX1 receptor, primary screen, HEK293 cells, Fluo-4 calcium flux; 0.44% of 310,000 active; Mas-related G-protein coupled receptor member X1 (Homo sapiens), Q96LB2; B-score at 10 µM; Fluo-4 calcium fluorescence, agonist mode; hits give high values;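 active = calcium response B-score plate-corrected fluorescence ratio at least 3 library SD, with starting fluorescence B-score inside 5 SD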
Target sequence (Q96LB2 whole entry, looked up): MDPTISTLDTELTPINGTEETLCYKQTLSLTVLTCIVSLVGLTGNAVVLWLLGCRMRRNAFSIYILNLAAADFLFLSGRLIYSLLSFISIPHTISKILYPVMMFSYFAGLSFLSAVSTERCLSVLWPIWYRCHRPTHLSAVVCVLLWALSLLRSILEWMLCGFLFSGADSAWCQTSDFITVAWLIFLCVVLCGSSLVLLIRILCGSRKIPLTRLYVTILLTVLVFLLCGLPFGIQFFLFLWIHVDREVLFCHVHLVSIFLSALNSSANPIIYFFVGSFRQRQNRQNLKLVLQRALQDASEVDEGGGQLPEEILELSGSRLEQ
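System: HEK293 cells stably expressing human MrgX1 receptor; Dosing: test compound in the initial addition of three; Schedule: overnight plating, then 30 min 37 °C plus 30 min room-temperature dye loading; Detection: kinetic calcium dye fluorescence, Fluo-4 NW; Controls: per-plate positive and negative controls for Z′ factor.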
MrgX1 antag: antagonists of human MrgX1 receptor, primary screen, HEK293 cells, Fluo-4 calcium flux; Mas-related G-protein coupled receptor member X1 (Homo sapiens), Q96LB2; BAM8-22 antagonism; hits give low values; B-score at 10 µM; 1.3% of 310,000 active; AID 588676, 2011;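 active = calcium-response B-score plate-corrected more than 3 library SD below zero, starting fluorescence within 5 deviations, no agonist response on first addition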;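 also: peak minus trough fluorescence over baseline after final BAM8-22 challenge near maximal dose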
MrgX1 PAM: positive allosteric modulators of MrgX1, primary screen, HEK293 cells, Fluo-4 calcium flux; AID 588675, 2011; FDSS; hits give high values; B-score at 10 µM; 0.63% of 310,000 active; Mas-related G-protein coupled receptor member X1 (Homo sapiens), Q96LB2;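 active = plate-corrected calcium response at least 3 library SD above typical, normal starting fluorescence, not activating the receptor alone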;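 also: compound read alongside a low EC10 to EC30 dose of BAM8-22 agonist; peak minus trough fluorescence over baseline measured at the second addition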
RGS4 pot: RGS4 potentiators or activators, primary screen, cell-based, HEK293 M3R inducible RGS4, calcium flux | carbachol calcium flux Fluo4; hits give low values | B-score at 10 µM | AID 463111, 2010 | 0.92% of 310,000 active;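 active = B-score of the integrated calcium signal more than 4 SD below the library mean, with starting fluorescence not abnormally high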;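 also: negative B-score means reduced calcium response which marks RGS4 activation or potentiation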
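Detection: kinetic calcium fluorescence imaging with Fluo4-AM dye, 2 µM / Material: HEK293 cells with stable M3R and inducible RGS4 / Schedule: recording 10 s baseline at 1 Hz, 100 s post-agonist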
RGS4 block: RGS4 inhibitors, primary screen, cell-based, HEK293 M3R inducible RGS4, calcium flux; Regulator of G-protein signaling 4 (Homo sapiens), P49798; Fluo-4 calcium flux; hits give high values; triggered by carbachol at its EC20; B-score at 10 µM; 0.45% of 310,000 active; AID 463165, 2010;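 active = B-score, a plate-corrected calcium signal, over three deviations above library mean, with baseline fluorescence within five deviations of library mean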;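 also: RGS4 expression induced by doxycycline in cells with stable M3 receptor; B-score is computed from the integrated fluorescence ratio over baseline after carbachol; higher B-score means a larger calcium signal and so more RGS4 inhibition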
Target sequence (P49798 whole entry, looked up): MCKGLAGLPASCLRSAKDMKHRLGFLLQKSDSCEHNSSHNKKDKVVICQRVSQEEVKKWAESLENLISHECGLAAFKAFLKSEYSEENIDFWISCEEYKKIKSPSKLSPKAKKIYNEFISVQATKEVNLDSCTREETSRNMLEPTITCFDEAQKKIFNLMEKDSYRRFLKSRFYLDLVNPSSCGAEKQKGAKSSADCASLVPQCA
MrgX1 allo conf: MrgX1 positive allosteric modulators, duplicate retest, confirmation, HEK293 cells, Fluo-4 calcium flux; shares compounds with MrgX1 PAM; Fluo-4 calcium fluorescence, FDSS; activation (ratio percentage), % at 10 µM; 13% of 1,200 active; AID 602413, 2012;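 active = ratio at least 3 SD above the weak peptide control, stable starting fluorescence, no direct agonism earlier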;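 also: compound followed by low BAM8-22 agonist challenge near EC20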
HEK293 Ca flux: nonspecific calcium signal in parental HEK293, confirmation, counter-screen for MrgX1 antagonist project, parental HEK293 cells, Fluo-4 calcium flux; shares compounds with MrgX1 antag; Fluo-4 calcium fluorescence, FDSS; 2% of 4,000 active; fluorescence ratio F(max-min)/F0 at 10 µM;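 active = duplicate-averaged calcium fluorescence ratio at least three times the standard deviation of buffer wells, a nonspecific response in parental cells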
HEK293 Ca counter: calcium response in parental HEK293 cells, primary screen, counter-screen for MrgX1 allosteric activator project, cell-based, Fluo-4 calcium flux, duplicate | shares compounds with MrgX1 antag | Fluo-4 fluorescence ratio; hits give high values | fluorescence ratio F(max-min)/F0 at 10 µM | 0.4% of 4,000 active;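 active = calcium fluorescence ratio, averaged over duplicates, at least 3 SD of the buffer-well ratio, meaning a nonspecific response in receptor-free cells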;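 also: untransfected parental HEK293 lacking MrgX1 used as counterscreen for MrgX1 allosteric activators; fluorescence change taken during the second addition on a kinetic imager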
HEK293 Ca cntr2: calcium response in parental HEK293 cells, primary screen, counter-screen for MrgX1 agonist project, cell-based, Fluo-4 calcium flux, duplicate, agonist mode; shares compounds with MrgX1 antag; Fluo-4 calcium fluorescence (FDSS); hits give high values; fluorescence ratio F(max-min)/F0 at 10 µM; 8.7% of 4,000 active;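 active = calcium fluorescence ratio at least three times the spread of buffer wells, meaning a non-specific response in parental cells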
Numbers stand for hits; i = inactive; nt = no result shown.

SMILES	MrgX1 ag	MrgX1 antag	MrgX1 PAM	RGS4 pot	RGS4 block	MrgX1 allo conf	HEK293 Ca flux	HEK293 Ca counter	HEK293 Ca cntr2
COC(=O)c1[nH]c2ccc(C)cc2c1NC(=O)CN1CCC(C)CC1	i	i	7.8	i	i	i	i	i	i
COC(=O)C1=C(SC)N(c2ccccc2)C(c2ccccc2)CC1=O (stereo unspecified)	i	i	i	i	i	nt	nt	nt	nt
C=C[C@@]1(C)CC(=O)[C@]2(O)[C@@]3(C)[C@@H](O)CCC(C)(C)[C@@H]3[C@H](OC(C)=O)[C@H](O)[C@@]2(C)O1	i	i	7.7	i	i	i	i	i	i
C/C(=N\NC(=O)c1ccc(Cl)c(S(=O)(=O)Nc2ccccc2Cl)c1)c1ccncc1	i	i	20.7	i	i	i	i	i	i
O=C(Nc1nc(-c2cccs2)c(C(=O)C(F)(F)F)s1)c1ccco1	i	i	7.6	i	i	i	i	i	i
CCOC(=O)C1=C(C)NC(=O)CC1c1cc(OC)c(OC)cc1Br (stereo unspecified)	i	i	15	i	i	i	i	i	i
Clc1ccc(-c2nnnn2-c2ccc(Cl)cc2)cc1	i	i	11	i	i	i	i	i	i
CC(=O)N1CCN(C(c2ccccc2)c2ccccc2)CC1	i	i	i	i	i	nt	nt	nt	nt
CC1(C)CC(=O)C(C(C2=C(O)CC(C)(C)CC2=O)c2ccc([N+](=O)[O-])cc2)C(=O)C1 (stereo unspecified)	i	i	i	i	i	nt	nt	nt	nt
Cc1cc(Cl)cc(Br)c1OCCCCn1cncn1	i	i	6.86	i	i	i	i	i	i
CCOc1ccc(Oc2ccccc2NC(=O)CN2C(=O)NC3(CCCC3)C2=O)cc1	i	i	i	i	i	nt	nt	nt	nt
C#CCN1C(=O)S/C(=C/c2cc(C)n(CC)c2C)C1=O	i	i	i	i	i	nt	nt	nt	nt
Cc1cc2c(c(SCC(N)=O)n1)C(=O)OC2	i	i	6.74	i	i	i	i	i	i
CCOC(=O)N1CCC(N2C(=O)c3ccc(C(=O)Nc4cccc(OC)c4)cc3C2=O)CC1	i	i	8.01	i	i	i	i	i	i
CC(C)c1cc(C(C)C)c(S(=O)(=O)N2CCNCC2)c(C(C)C)c1	i	i	i	i	i	nt	nt	nt	nt
O=C(CNS(=O)(=O)c1ccccc1)N1CCN(Cc2ccccc2)CC1	i	i	i	i	i	nt	nt	nt	nt
Cc1ccc(-c2nn(-c3ccccc3)cc2CO)cc1	i	i	38	i	i	6.8%	i	i	i
COc1ccc(-c2cn(-c3ccccc3)nc2CO)cc1	i	i	8.6	i	i	i	i	i	i
CCOC(=O)c1c(NC(=O)C2CCCCC2C(=O)O)sc2c1CCCCC2 (stereo unspecified)	i	i	16	i	i	i	i	i	i
Cc1ccc(S(=O)(=O)N(Cc2ccccc2F)C(=O)N2CCN(C)CC2)cc1	i	i	i	i	i	nt	nt	nt	nt
CCc1nc2oc3ccc(C)cc3c(=O)c2cc1C(=O)OC	i	i	i	i	i	nt	nt	nt	nt
CCc1cccc(C)c1N1C(=O)CC(C)(C)CC1=O	i	i	i	i	i	nt	nt	nt	nt
CC1=CC(C)C(/C=N/N=C(N)N)C(C)C1 (stereo unspecified)	i	i	24	i	i	i	i	i	i
CCn1nnc2cc(C(=O)Nc3cc(S(C)(=O)=O)ccc3Cl)ccc21	i	i	i	i	i	nt	nt	nt	nt
Cc1ccc(N(CCC#N)C(=O)COC(=O)C2CCN(S(=O)(=O)c3ccc4c(c3)OCCO4)CC2)cc1	i	i	i	i	i	nt	nt	nt	nt
SMILES	MrgX1 ag	MrgX1 antag	MrgX1 PAM	RGS4 pot	RGS4 block	MrgX1 allo conf	HEK293 Ca flux	HEK293 Ca counter	HEK293 Ca cntr2
COc1ccc(/C=N/Nc2nc(-c3cccc(S(=O)(=O)N4CCCC4)c3)cs2)cc1OC	i	i	i	i	i	nt	nt	nt	nt
COc1ccc(-c2cc(C(=O)Nc3c(F)cc(F)cc3Br)no2)cc1	i	i	8.9	i	i	i	i	i	i
CCc1nonc1NC(=O)COc1ccc(Cl)c(C)c1	i	i	12.5	i	i	i	i	i	i
Cc1ccccc1Oc1ccc(NC(=O)C2CC=CCC2C(=O)O)cc1 (stereo unspecified)	i	i	i	i	i	nt	nt	nt	nt
CCOC(=O)Cc1csc(NC(=O)CSc2nc3cccnc3n2CC)n1	i	i	7.3	i	i	i	i	i	i
Cc1cccc(NC(=O)c2cccnc2)c1	i	i	i	i	i	nt	nt	nt	nt
COc1ccc(-c2nnc(NC(=O)c3cc(C)on3)s2)cc1	i	i	8.2	i	i	i	i	i	i
Cc1ccc(/C(O)=C2/C(=O)C(=O)N(CCCn3ccnc3)C2c2ccccn2)cc1 (stereo unspecified)	nt	nt	nt	i	i	nt	nt	nt	nt
COc1ccc(CC(=O)NC(=S)Nc2cccc(CO)c2)cc1	i	i	7.24	i	i	i	i	i	i
CCCCCN1CC(=O)N2C(C)c3[nH]c4ccccc4c3C[C@H]2C1=O (stereo partly specified)	i	i	14	i	i	i	i	i	i
O=C(COc1ccccc1)Nc1ccccc1N1CCCCC1	i	i	i	i	i	nt	nt	nt	nt
O=C(CC1S/C(=N/N=C2CCCCCC2)NC1=O)Nc1ccccc1C(F)(F)F (stereo unspecified)	i	i	i	i	i	nt	nt	nt	nt
COc1ccc(-c2cc(-c3ccc(O)cc3)nc(N)c2C#N)cc1OC	i	i	i	i	i	nt	nt	nt	nt
CN1c2ccccc2Oc2nnc(N3CCN(Cc4ccccc4)CC3)cc21	i	i	11.9	i	i	i	i	i	i
Cc1cc(C)cc(-c2nnc(SCc3ccc(C(=O)O)cc3)o2)c1	i	i	7.41	i	i	i	i	i	i
CC(=O)Nc1ccc(OCC(O)Cn2nc(C)c(Br)c2C)cc1 (stereo unspecified)	i	i	i	i	i	nt	nt	nt	nt
Cc1cccc(/C=C/C(=O)c2ccc(NC3=NCCCS3)cc2)c1	i	i	i	i	i	nt	nt	nt	nt
N#Cc1c(/N=C/C=C/c2ccccc2)sc2c1CCCC2	i	i	8	i	i	i	i	i	i

High-throughput results deposited in PubChem BioAssay by Johns Hopkins Ion Channel Center.
